Test results: PMC3769332 (Molecular & Cellular Proteomics : MCP, 2013)
Ends that are not written are not given here.

Experiments:
Scrib PDZ1 = test: HTRF peptide binding to Scrib PDZ1; parameters: species or system human
SCRIB_3 = molecular target: T1, SCRIB_3 (Homo sapiens, UniProt Q14160); test: HTRF peptide-GST-PDZ binding
T1 sequence (Q14160 1004-1093 limits assumed): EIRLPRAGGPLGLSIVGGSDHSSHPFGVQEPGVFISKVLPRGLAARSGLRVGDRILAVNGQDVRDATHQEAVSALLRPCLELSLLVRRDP

Xenopus embryo = test: Neural tube closure in Xenopus embryos; type: in vivo, Xenopus laevis; conditions: MO injected in dorsal blastomeres at 4- to 8-cell stage
GST-Scrib PDZ3 = molecular target: T2, GST-Scrib PDZ3 (human, UniProt Q14160 994-1103); test: AlphaScreen or HTRF
T2 sequence (looked up): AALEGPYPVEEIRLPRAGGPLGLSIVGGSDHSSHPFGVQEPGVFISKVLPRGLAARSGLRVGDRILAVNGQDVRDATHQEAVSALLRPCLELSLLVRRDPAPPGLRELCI

T47D cells = test: Boyden chamber cell migration, T47D; type: cell-based; conditions: stimulation with 1 nM HRG, 12 h
Method in brief: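 Transwell migration through 8-μm pore polycarbonate membranes, underside coated with 25 μg/ml rat-tail collagen I. T47D cells were lipofectamine-transfected with pEGFP, pEGFP-Vangl2 or mutants, serum-starved 16 h, and seeded in the top chamber. The bottom chamber held medium with or without HRG for 12 h. Non-migrated cells were scraped off; migrated cells were fixed in 4% formaldehyde, crystal violet-stained (0.1%) and counted. Fold change, three independent experiments summed.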

MEF^Crc/Crc = test: Boyden chamber cell migration, MEF Crc/Crc; type: cell-based, mouse; conditions: MEFs deficient for Scrib, serum-induced
wild-type MEFs = test: Boyden chamber cell migration, wild-type MEF; type: cell-based, mouse; conditions: serum-induced
Method in brief: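 MEFs, wild-type or Crc/Crc, nucleofected transiently with GFP or GFP-Vangl2, then serum-starved 16 h and plated in the upper chamber of 8-μm pore polycarbonate transwells. Filter underside coated with human fibronectin ([…]). Serum (FCS) served as chemoattractant. Migrated cells were fixed in 4% formaldehyde, stained with 0.1% crystal violet and counted. Mann–Whitney U test versus control.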

Scrib PDZ3 domain = test: GST-Scrib PDZ pull-down, individual domain; type: binding, human; conditions: pull-down on HEK 293T extracts
[1] = system: GST fused to the four Scrib PDZ domains; test: GST-Scrib PDZ pull-down; type: binding, human; conditions: pull-down on transfected HEK 293T extracts
Scrib PDZ4 = test: GST-Scrib PDZ pull-down, individual domain; type: binding, human; conditions: pull-down on HEK 293T extracts
SNX27 = test: Co-affinity purification with SNX27, HEK 293T; type: cell-based; conditions: streptavidin affinity purification, Western blot

## H-VLKNMNDPAWDETNL-OH [βPIX]
Scrib PDZ1
  binding to Scrib PDZ1: strongly bound
SCRIB_3; HTRF
  binding to Scrib PDZ3: able to bind

## KSHKFVMRLQSETSV [Vangl2]
SCRIB_3
  EC50: 13 µM

## SNX27 MO: morpholino 5′-TCCCCCTCCTCGTCCGCCATCTTTT-3′ targeting SNX27 translation initiation (all phosphorodiamidate morpholino (PMO))
Xenopus embryo
  neural tube closure: neural tube closure was strongly impaired in a dose-dependent manner

## VLKNMNDPAWDETNL [soluble non-biotinylated βPIX carboxy-terminal peptide (HTRF)]
GST-Scrib PDZ3
  EC50: 8 µM

B1: GFP-Vangl2: GFP fusion of Vangl2 overexpressed in cells (protein)
chain: MDTESQYSGYSYKSGHSRSSRKHRDRRDRHRSKSRDGGRGDKSVTIQAPGEPLLDNESTRGDERDDNWGETTTVVTGTSEHSISHDDLTRIAKDMEDSVPLDCSRHLGVAAGATLALLSFLTPLAFLLLPPLLWREELEPCGTACEGLFISVAFKLLILLLGSWALFFRRPKASLPRVFVLRALLMVLVFLLVVSYWLFYGVRILDARERSYQGVVQFAVSLVDALLFVHYLAVVLLELRQLQPQFTLKVVRSTDGASRFYNVGHLSIQRVAVWILEKYYHDFPVYNPALLNLPKSVLAKKVSGFKVYSLGEENSTNNSTGQSRAVIAAAARRRDNSHNEYYYEEAEHERRVRKRRARLVVAVEEAFTHIKRLQEEEQKNPREVMDPREAAQAIFASMARAMQKYLRTTKQQPYHTMESILQHLEFCITHDMTPKAFLERYLAAGPTIQYHKERWLAKQWTLVSEEPVTNGLKDGIVFLLKRQDFSLVVSTKKVPFFKLSEEFVDPKSHKFVMRLQSETSV
T47D cells
  effect on cell migration: increased cell migration
T47D cells; listed as GFP-Vangl2^Lp
  effect on cell migration: did not affect this increased cell migration
MEF^Crc/Crc
  effect on cell migration: not significantly affected relative to control conditions
wild-type MEFs
  effect on cell migration: increased cell migration
Scrib PDZ3 domain
  binding to individual GST-Scrib PDZ3: most efficient
[1]
  binding to GST-Scrib PDZ1-4: efficient binding
Scrib PDZ4
  binding to individual GST-Scrib PDZ4: some weak binding

B2: HA-tagged Vangl2: HA-tagged Vangl2 expressed in HEK 293T cells (protein)
chain: MDTESQYSGYSYKSGHSRSSRKHRDRRDRHRSKSRDGGRGDKSVTIQAPGEPLLDNESTRGDERDDNWGETTTVVTGTSEHSISHDDLTRIAKDMEDSVPLDCSRHLGVAAGATLALLSFLTPLAFLLLPPLLWREELEPCGTACEGLFISVAFKLLILLLGSWALFFRRPKASLPRVFVLRALLMVLVFLLVVSYWLFYGVRILDARERSYQGVVQFAVSLVDALLFVHYLAVVLLELRQLQPQFTLKVVRSTDGASRFYNVGHLSIQRVAVWILEKYYHDFPVYNPALLNLPKSVLAKKVSGFKVYSLGEENSTNNSTGQSRAVIAAAARRRDNSHNEYYYEEAEHERRVRKRRARLVVAVEEAFTHIKRLQEEEQKNPREVMDPREAAQAIFASMARAMQKYLRTTKQQPYHTMESILQHLEFCITHDMTPKAFLERYLAAGPTIQYHKERWLAKQWTLVSEEPVTNGLKDGIVFLLKRQDFSLVVSTKKVPFFKLSEEFVDPKSHKFVMRLQSETSV
SNX27
  interaction with SNX27: interacts

B3: GFP-Vangl2ΔTSV: GFP-Vangl2 with deletion of the classical PDZ binding motif (protein)
chain: MDTESQYSGYSYKSGHSRSSRKHRDRRDRHRSKSRDGGRGDKSVTIQAPGEPLLDNESTRGDERDDNWGETTTVVTGTSEHSISHDDLTRIAKDMEDSVPLDCSRHLGVAAGATLALLSFLTPLAFLLLPPLLWREELEPCGTACEGLFISVAFKLLILLLGSWALFFRRPKASLPRVFVLRALLMVLVFLLVVSYWLFYGVRILDARERSYQGVVQFAVSLVDALLFVHYLAVVLLELRQLQPQFTLKVVRSTDGASRFYNVGHLSIQRVAVWILEKYYHDFPVYNPALLNLPKSVLAKKVSGFKVYSLGEENSTNNSTGQSRAVIAAAARRRDNSHNEYYYEEAEHERRVRKRRARLVVAVEEAFTHIKRLQEEEQKNPREVMDPREAAQAIFASMARAMQKYLRTTKQQPYHTMESILQHLEFCITHDMTPKAFLERYLAAGPTIQYHKERWLAKQWTLVSEEPVTNGLKDGIVFLLKRQDFSLVVSTKKVPFFKLSEEFVDPKSHKFVMRLQSE
T47D cells
  effect on cell migration: in contrast to the deletion of the classical PDZ binding motif

## MSCCRSSRTRRETQL [synthetic E6 carboxy-terminal peptide]
GST-Scrib PDZ3
  EC50: 0.4 µM
